ANO1 block: mouse TMEM16A channel inhibition, primary screen; AID 588511; HEK293 TMEM16A/YFP iodide influx fluorescence, ionomycin; 310,000 compounds, 1.2% hits; normalized B-score (activity score, 25-100; higher = stronger inhibition) at 10 µM;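 active = ratio plate-corrected score three or more library SD toward inhibition, starting fluorescence score within five deviations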;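 also: score derived from kinetic fluorescence span divided by baseline fluorescence per well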
CHT allo act: allosterically activates the human high affinity choline transporter; B-score at 10 µM; 310,000 compounds, 0.49% hits; CHT-expressing cells, membrane potential dye, choline EC20; active compounds read high; LV-AA mutant CHT in HEK293 cells; Q9GZV3;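 active = initial fluorescence not abnormally high and integrated response B-score, plate-corrected, over 3 SD above library mean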
CHT block: human CHT choline transport inhibition; Q9GZV3; CHT-expressing cells, membrane potential dye, choline response; active compounds read low; B-score at 10 µM; 310,000 compounds, 0.86% hits;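 active = B-score over 3 SD under the library average, and starting fluorescence ratio not unusually high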;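 also: choline stimulus applied at its EC90 after an EC20 pre-addition; B-score computed on integrated fluorescence ratio after choline addition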
VIM-2 inhibitor: blocks Pseudomonas aeruginosa VIM-2 metallo-beta-lactamase | 290,000 compounds, 0.89% hits | purified VIM-2, nitrocefin hydrolysis, epi-absorbance fluorescence | inhibition, % at 5.6 µM;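 active = inhibition above the mean of all tested compounds plus 3 SD, cutoff set per screening run, cut at about 7.5% in these data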;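 also: red hydrolysis product quenches plate fluorescence so inhibitors raise well fluorescence; 0% = enzyme with DMSO and 100% = DMSO without enzyme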
IMP-1 inhibitor: inhibitors of Pseudomonas aeruginosa IMP-1 metallo-beta-lactamase; purified IMP-1, nitrocefin hydrolysis, epi-absorbance fluorescence; inhibition, % at 5.6 µM; 290,000 compounds, 0.45% hits;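 active = inhibition above the mean plus 3 SD of all compounds in the same screening run, cut at about 4.5% in these data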;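 also: 0% = IMP-1 with DMSO and 100% = DMSO wells lacking enzyme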
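System – purified recombinant IMP-1 beta-lactamase · Input – IMP-1 dispensed at 0.2 nM · Timing – 15 min preincubation plus 25 min reaction at 25 °C · Signal – Epi-absorbance fluorescence, 480 nm excitation, 530 nm emission · Measure – percent IMP-1 inhibition derived from blank-referenced optical density · Controls – Enzyme-plus-DMSO low control, enzyme-free DMSO high control · Replication – singlicate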
TMEM16A act: mouse TMEM16A channel activation, primary screen; HEK293 TMEM16A/YFP-H148Q/I152L, iodide quench fluorescence; active compounds read low; B-score at 10 µM; 340,000 compounds, 0.3% hits; AID 623877;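 active = fluorescence-ratio B-score plate-corrected deviation score at least 3 library SD below zero, with starting fluorescence score within 5 deviations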;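 also: channel opened by trigger with iodide after compound preincubation; score built on the fluorescence ratio of max minus min over baseline; more negative score means more quench and so TMEM16A activation or potentiation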
CHT act confirm: confirmation of human choline transporter (CHT) activators | shares compounds with CHT allo act | CHT-expressing cells, membrane potential dye fluorescence (FDSS); % of choline EC20–EC90 response window; HEK293 expressing CHT LV-AA mutant; choline added at its EC20 | activation, % at 10 µM | 2,500 compounds, 91% hits;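 active = primary screen active, with duplicate mean activation above negative control mean plus 3 SD, cut at about 11% in these data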
HEK293 MP dye: CHT activator counter-screen hit in parental HEK293 cells; ratio readout change at 10 µM, hits read low; 2,500 compounds, 62% hits; shares compounds with CHT allo act; AID 623908; membrane potential dye fluorescence (FDSS); measured after EC20 choline addition;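 active = duplicate-averaged ratio beyond 3 SD from buffer wells, up or down, though filed actives are nearly all decreases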
The depositor's hits bear a star; i = inactive; x = not tested or not shown. This is a sample that favours compounds with a hit; in the whole collection about 3.4% have one here.

SMILES	ANO1 block	CHT allo act	CHT block	VIM-2 inhibitor	IMP-1 inhibitor	TMEM16A act	CHT act confirm	HEK293 MP dye
Cc1cccc(Nc2nc(N)c([N+](=O)[O-])c(NCc3ccccc3)n2)c1	i	i	i	0	-1	i	x	x
COc1cc(S(=O)(=O)N2CC(=O)Nc3ccccc32)ccc1NC(C)=O	i	i	i	-3	-5	i	x	x
Cc1ccc2nc(C)cc(Nc3ccc4c(c3)OCCO4)c2c1	i	i	i	11*	-2	i	21*	-44*
Cn1c(=O)c2c(nc(SCCN3CCOCC3)n2C)n(C)c1=O	i	i	i	5	1	i	51*	-51*
Cc1ccc(-c2c(C(=O)N(C)Cc3ccccc3)oc(=O)c3ccccc23)cc1	i	i	i	-4	-2	i	32*	i
CCOC(=O)c1cnc(-n2nc(C)cc2C)nc1N1CCOCC1	i	i	i	2	-5	i	x	x
CNc1cc(C)nc(N2CCOCC2)n1	i	i	i	-2	-2	i	53*	-43*
O=C(c1cc([N+](=O)[O-])ccc1N1CCCCC1)N1CCc2ccccc21	i	i	i	-5	-5	i	35*	i
N#CCOc1ccccc1/C=N/n1nnnc1N	i	i	i	-1	-5	i	x	x
CC(NC(=O)C1CCN(C(=O)c2ccc(F)cc2)CC1)c1ccc(-n2ccnc2)cc1 (configuration not stated)	x	x	x	x	x	i	x	x
CCN(Cc1ccccc1)CC(O)COC(c1ccc(OC)cc1)c1ccc(OC)cc1 (configuration not stated)	i	i	i	-2	-3	i	15*	i
Cc1onc(-c2c(Cl)cccc2Cl)c1COC(=O)c1ccc(Cl)cc1	i	i	i	-3	-2	i	x	x
O=C(Nc1cccc(Cl)c1N1CCOCC1)c1cc([N+](=O)[O-])ccc1N1CCOCC1	i	i	i	0	-1	i	13*	i
N=c1n(CCO)c2ccccc2n1CCN1CCCCC1	i	i	i	-4	-4	i	35*	-34*
CCN(C(=O)CSc1ncccn1)c1c(N)n(Cc2ccccc2)c(=O)[nH]c1=O	x	x	x	x	x	i	x	x
O=C(COC(=O)c1cc([N+](=O)[O-])ccc1N1CCOCC1)NCc1ccc(F)cc1	i	i	i	1	0	i	56*	i
CCC1=[N+](CC(=O)c2ccc(Br)cc2)CCn2c(C)ccc21	i	i	i	-2	-4	i	x	x
COc1ccc2[nH]cc(CCNC(=O)Cc3ccc(F)cc3)c2c1	i	i	i	-2	-3	i	x	x
c1ccc(-c2cn(-c3ccccc3)c3[n+]2CCS3)cc1	i	6.8*	i	-5	-6	i	56*	-34*
CC(=O)c1sc2nc(-c3cccs3)ccc2c1N	i	i	i	-3	-2	i	x	x
O=C(CCNC(=O)C1CCN(S(=O)(=O)c2ccc(F)cc2)CC1)Nc1ccccc1	i	i	i	0	1	i	x	x
Cc1noc(C)c1CSc1nc2ccccc2c(=O)n1-c1ccc(F)cc1F	i	11*	i	-5	-1	i	10	i
CCN(CC)CCCN(C(=O)c1cccs1)c1nc(-c2ccc(OC)cc2)cs1	i	6.3*	i	0	0	i	48*	-47*
CCC(N=c1cc(-c2ccc(OC)cc2)oc2ccc(C)cc12)C(=O)O (configuration not stated)	i	i	i	3	-4	i	32*	-27*
COc1ccc(Nc2nccc(N(C)C)c2C#N)cc1	i	i	i	0	-2	i	50*	-42*
